Key:
[1] = molecular target: T1, Alpha-1A adrenergic receptor (Rattus norvegicus, UniProt P43140); assay: Displacement of [3H]prazosin from Alpha-1A adrenergic receptor of rat submaxillary gland membranes; assay type: cell membranes, Membrane
T1 sequence (P43140 whole entry): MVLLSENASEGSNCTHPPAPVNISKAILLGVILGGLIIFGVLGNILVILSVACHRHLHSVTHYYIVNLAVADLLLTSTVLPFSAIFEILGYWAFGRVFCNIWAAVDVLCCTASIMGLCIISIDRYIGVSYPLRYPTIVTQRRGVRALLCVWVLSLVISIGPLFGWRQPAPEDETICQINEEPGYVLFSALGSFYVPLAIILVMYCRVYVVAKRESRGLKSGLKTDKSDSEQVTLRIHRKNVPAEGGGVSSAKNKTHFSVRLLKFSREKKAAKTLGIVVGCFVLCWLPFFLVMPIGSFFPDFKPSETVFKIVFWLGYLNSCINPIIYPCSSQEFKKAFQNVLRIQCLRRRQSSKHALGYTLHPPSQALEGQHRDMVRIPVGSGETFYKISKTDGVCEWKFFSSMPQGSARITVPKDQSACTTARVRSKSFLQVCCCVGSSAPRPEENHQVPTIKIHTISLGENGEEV
Method in brief: (§1)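 Triplicate competition binding against 0.2-0.25 nM [³H]prazosin in Tris buffer pH 7.4, 30 min at room temperature. Competitor range 0.1-200 nM. Nonspecific binding defined with 10 µM phentolamine. Reaction stopped by GF/B filtration with two cold Tris washes. Membrane protein 300-400 µg per assay. Ki calculated from the data; mean ± SEM of 3-6 experiments.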

[2] = Selectivity ratio for binding affinity towards alpha2 and alpha-1 adrenoceptors
Method in brief: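 Ratio of α2 Ki ([³H]clonidine binding) to α1 Ki ([³H]prazosin binding), both measured in rat cortical membrane competition assays.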

[3] = molecular target: T2, Adrenergic receptor alpha-1 (Rattus norvegicus, UniProt P15823+P23944+P43140); assay: Displacement of [3H]-prazosin from Alpha-1 adrenergic receptor of rat cortical membranes; assay type: cell membranes, Membrane; method in brief: as §1
T2 sequence (P15823 whole entry): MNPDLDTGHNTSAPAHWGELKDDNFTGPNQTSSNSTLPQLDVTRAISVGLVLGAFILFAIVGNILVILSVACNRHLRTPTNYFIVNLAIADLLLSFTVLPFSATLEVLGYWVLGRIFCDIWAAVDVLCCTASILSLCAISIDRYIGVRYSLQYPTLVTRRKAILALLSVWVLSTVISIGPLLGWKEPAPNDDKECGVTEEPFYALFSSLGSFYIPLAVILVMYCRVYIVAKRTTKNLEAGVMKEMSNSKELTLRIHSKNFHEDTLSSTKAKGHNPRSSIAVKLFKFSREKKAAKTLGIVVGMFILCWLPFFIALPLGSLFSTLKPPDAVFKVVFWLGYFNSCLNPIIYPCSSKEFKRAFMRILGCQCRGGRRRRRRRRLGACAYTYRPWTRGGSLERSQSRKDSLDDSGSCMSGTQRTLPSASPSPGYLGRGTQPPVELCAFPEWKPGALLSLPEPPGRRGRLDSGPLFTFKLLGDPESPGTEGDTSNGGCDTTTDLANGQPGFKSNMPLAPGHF
T2 sequence (P23944 whole entry): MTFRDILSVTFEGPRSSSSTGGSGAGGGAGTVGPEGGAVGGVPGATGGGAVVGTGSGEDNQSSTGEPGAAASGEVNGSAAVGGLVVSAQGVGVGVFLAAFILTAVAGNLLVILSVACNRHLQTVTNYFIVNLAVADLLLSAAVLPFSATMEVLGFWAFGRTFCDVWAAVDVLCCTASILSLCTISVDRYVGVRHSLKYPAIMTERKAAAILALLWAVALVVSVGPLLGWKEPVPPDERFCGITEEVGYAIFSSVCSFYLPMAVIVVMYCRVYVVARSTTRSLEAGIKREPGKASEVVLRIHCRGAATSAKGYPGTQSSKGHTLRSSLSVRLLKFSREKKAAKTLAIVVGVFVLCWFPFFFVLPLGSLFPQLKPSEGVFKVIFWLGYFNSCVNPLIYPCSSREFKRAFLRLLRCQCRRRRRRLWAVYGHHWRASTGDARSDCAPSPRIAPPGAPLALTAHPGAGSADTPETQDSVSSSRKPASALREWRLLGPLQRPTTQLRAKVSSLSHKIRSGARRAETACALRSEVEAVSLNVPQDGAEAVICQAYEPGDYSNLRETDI
T2 sequence (P43140 whole entry): T1 sequence (P43140 whole entry)

| Structure (SMILES) | Ki [1] [nM] | Ratio [2] | Ki [3] [nM] |
| --- | --- | --- | --- |
| COc1ccccc1N1CCN(CC2CN3C(=O)Nc4ccccc4C3=N2)CC1 (stereo unspecified) | 0.65 | 247 | 0.93 |
| COc1ccccc1N1CCN(C[C@H]2CN=C3c4ccccc4N=C(SC)N32)CC1 | 1.5 | 3500 | 1 |
| COc1ccccc1N1CCN(Cc2cnc3c4ccccc4nc(O)n23)CC1 | – | 1550 | – |
| Oc1nc2ccccc2c2ncc(CN3CCN(c4ccccc4Cl)CC3)n12 | – | 382 | – |
| COc1ccccc1N1CCN(CC2CN=C3c4ccccc4N=C(SC)N32)CC1 (stereo unspecified) | 0.93 | 1080 | 0.9 |
| COc1ccccc1N1CCN(C[C@@H]2CN=C3c4ccccc4NC(=O)N32)CC1 | 55 | > 384 | 26 |
| COc1ccccc1N1CCN(C[C@@H]2CN=C3c4ccccc4N=C(SC)N32)CC1 | 122 | 62.5 | 144 |
| COc1ccccc1N1CCN(Cc2cn3c(O)nc4ccccc4c3n2)CC1 | – | 1030 | – |
| COc1ccccc1N1CCN(C[C@H]2CN=C3c4ccccc4NC(=O)N32)CC1 | 0.23 | 1410 | 0.13 |

Reference: ChEMBL document CHEMBL1131058, “Studies on quinazolines and 1,2,4-benzothiadiazine 1,1-dioxides. 8.1, 2 synthesis and pharmacological evaluation of tricyclic fused quinazolines and 1,2,4-benzothiadiazine 1,1-dioxides as potential alpha1-adrenoceptor antagonists” (J Med Chem, 1998)
